In ChEMBL document CHEMBL3856284, “Discovery, design and synthesis of 6H-anthra[1,9-cd]isoxazol-6-one scaffold as G9a inhibitor through a combination of shape-based virtual screening and structure-based molecular modification” (Bioorg Med Chem, 2016):
Active and inactive are the calls of the source. The rule behind the calls is not given here.

How the values were obtained:
[1] = Antiproliferative activity against human HCT116 cells assessed as inhibition of cell viability after 72 hrs by MTT assay; assay type: functional, cell-based; settings: HCT-116, 72 h
[2] = Antiproliferative activity against human HepG2 cells assessed as inhibition of cell viability after 72 hrs by MTT assay; assay type: functional, cell-based; settings: HepG2, 72 h
MCF7 [3] = experiment: Induction of phenotypic changes in human MCF7 cells assessed as membrane blebbing at 4 uM after 24 hrs by inverted light microscopic method; assay type: functional, cell-based
Summary of the method: (§1)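 MCF-7 cells were incubated 24 h with 2, 4 or 8 µM compound, with an untreated group as control. Cell morphology (distortion, blebbing, shrinkage, rounding, necrosis) was examined under an inverted light microscope at ×200.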

MCF7 [4] = experiment: Induction of phenotypic changes in human MCF7 cells assessed as shrinkage at 4 uM after 24 hrs by inverted light microscopic method; assay type: functional, cell-based; summary of the method: as §1
MCF7 [5] = experiment: Induction of phenotypic changes in human MCF7 cells assessed as round in shape at 8 uM after 24 hrs by inverted light microscopic method; assay type: functional, cell-based; summary of the method: as §1
MCF7 [6] = experiment: Induction of apoptosis in human MCF7 cells assessed as appearance of apoptotic bodies after 24 hrs by Hoechst 33258 staining-based fluorescence microscopy; assay type: functional, cell-based
MCF7 [7] = experiment: Induction of apoptosis in human MCF7 cells assessed as late apoptotic cells at 2 uM after 48 hrs by annexin V staining-based flow cytometric analysis (reference value: 11%); assay type: functional
MCF7 [8] = experiment: Induction of apoptosis in human MCF7 cells assessed as viable cells at 2 uM after 48 hrs by annexin V staining-based flow cytometric analysis (reference value: 82.85%); assay type: functional; settings: MCF7, 48 h, read-out: Activity
MCF7 [9] = experiment: Induction of apoptosis in human MCF7 cells assessed as early apoptotic cells at 4 uM after 48 hrs by annexin V staining-based flow cytometric analysis (reference value: 0.5%); assay type: functional
MCF7 [10] = experiment: Induction of apoptosis in human MCF7 cells assessed as necrotic cells at 4 uM after 48 hrs by annexin V staining-based flow cytometric analysis (reference value: 5.65%); assay type: functional
MCF7 [11] = experiment: Induction of apoptosis in human MCF7 cells assessed as late apoptotic cells at 8 uM after 48 hrs by annexin V staining-based flow cytometric analysis (reference value: 11%); assay type: functional
MCF7 [12] = experiment: Induction of apoptosis in human MCF7 cells assessed as necrotic cells at 8 uM after 48 hrs by annexin V staining-based flow cytometric analysis (reference value: 5.65%); assay type: functional
[13] = molecular target: T1, Histone-lysine N-methyltransferase EHMT2 (Homo sapiens) (UniProt Q96KQ7); experiment: Inhibition of G9a in human MCF7 cells assessed as decrease in dimethylation level of H3K9 at […] after 48 hrs by Western blot method; assay type: cell-based
T1 sequence (whole entry): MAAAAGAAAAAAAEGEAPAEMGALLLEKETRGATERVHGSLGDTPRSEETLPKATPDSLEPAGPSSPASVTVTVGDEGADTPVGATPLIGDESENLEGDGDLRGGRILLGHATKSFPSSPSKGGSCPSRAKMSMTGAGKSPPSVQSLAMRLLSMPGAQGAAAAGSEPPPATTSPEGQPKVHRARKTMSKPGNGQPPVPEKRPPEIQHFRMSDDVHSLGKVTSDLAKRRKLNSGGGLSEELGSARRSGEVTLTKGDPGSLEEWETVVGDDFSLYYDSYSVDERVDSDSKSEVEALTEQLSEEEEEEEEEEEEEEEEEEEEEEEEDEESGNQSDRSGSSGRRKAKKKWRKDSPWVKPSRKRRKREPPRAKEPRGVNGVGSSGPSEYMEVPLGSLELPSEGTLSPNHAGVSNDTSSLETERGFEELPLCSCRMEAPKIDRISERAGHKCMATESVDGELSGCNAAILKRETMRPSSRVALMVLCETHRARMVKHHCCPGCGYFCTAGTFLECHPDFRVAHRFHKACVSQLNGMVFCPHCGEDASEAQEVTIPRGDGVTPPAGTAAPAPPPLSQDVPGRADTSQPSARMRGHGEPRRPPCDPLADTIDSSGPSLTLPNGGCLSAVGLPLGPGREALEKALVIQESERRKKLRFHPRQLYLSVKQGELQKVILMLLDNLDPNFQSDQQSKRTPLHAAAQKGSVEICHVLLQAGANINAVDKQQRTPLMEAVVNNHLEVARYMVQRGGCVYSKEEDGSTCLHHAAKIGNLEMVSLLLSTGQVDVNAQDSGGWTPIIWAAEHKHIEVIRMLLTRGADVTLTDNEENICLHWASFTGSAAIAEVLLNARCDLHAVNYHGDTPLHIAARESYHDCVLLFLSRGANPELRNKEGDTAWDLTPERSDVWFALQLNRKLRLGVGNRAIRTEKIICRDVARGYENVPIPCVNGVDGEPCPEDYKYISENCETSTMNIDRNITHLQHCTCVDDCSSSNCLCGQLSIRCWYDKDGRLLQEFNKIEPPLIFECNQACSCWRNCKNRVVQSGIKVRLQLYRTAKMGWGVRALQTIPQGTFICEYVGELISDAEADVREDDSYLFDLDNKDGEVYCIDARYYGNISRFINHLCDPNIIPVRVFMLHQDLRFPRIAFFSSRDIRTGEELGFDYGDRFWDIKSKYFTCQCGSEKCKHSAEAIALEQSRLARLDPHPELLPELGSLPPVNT

[14] = molecular target: T1, Histone-lysine N-methyltransferase EHMT2 (Homo sapiens); experiment: Inhibition of G9a in human MCF7 cells assessed as decrease in trimethylation level of H3K9 after 48 hrs by Western blot method; assay type: cell-based
Mus musculus [15] = experiment: AUC in mouse at 10 mg/kg, po after 5 mins to 24 hrs by LC-MS/MS analysis; settings: in vivo
Mus musculus [16] = experiment: AUC in mouse at 10 mg/kg, iv after 2 mins to 24 hrs by LC-MS/MS analysis; settings: in vivo
Mus musculus [17] = experiment: Cmax in mouse at 10 mg/kg, iv after 2 mins to 24 hrs by LC-MS/MS analysis; settings: in vivo
Mus musculus [18] = experiment: Half life in mouse at 10 mg/kg, po after 5 mins to 24 hrs by LC-MS/MS analysis; settings: in vivo
Mus musculus [19] = experiment: Clearance in mouse at 10 mg/kg, po after 5 mins to 24 hrs by LC-MS/MS analysis; settings: in vivo
Mus musculus [20] = experiment: Half life in mouse at 10 mg/kg, iv after 2 mins to 24 hrs by LC-MS/MS analysis; settings: in vivo
Mus musculus [21] = experiment: Clearance in mouse at 10 mg/kg, iv after 2 mins to 24 hrs by LC-MS/MS analysis; settings: in vivo
Mus musculus [22] = experiment: Oral bioavailability in mouse at 10 mg/kg after 5 mins to 24 hrs by LC-MS/MS analysis; settings: in vivo
Mus musculus [23] = experiment: Volume of distribution in mouse at 10 mg/kg, iv after 2 mins to 24 hrs by LC-MS/MS analysis; settings: in vivo

inhibition [13]: Active
inhibition [14]: Dose-dependent effect
AUC (Mus musculus [15]): 724 ng·h/mL
AUC (Mus musculus [16]): 1300 ng·h/mL
Cmax (Mus musculus [17]): 188 ng/mL
half-life (Mus musculus [18]): 240 min
CL/F (Mus musculus [19]): 253 mL/min/kg
half-life (Mus musculus [20]): 414 min
clearance (Mus musculus [21]): 135 mL/min/kg
bioavailability (Mus musculus [22]): 55.5%
Vd (Mus musculus [23]): 80.2 L/kg
Structure (SMILES): O=C1c2ccccc2-c2onc3c(N4CCCCC4)cc(NCCN4CCCC4)c1c23
IC50 [1]: 3.18 µM
IC50 [2]: 7.93 µM
Activity (MCF7 [3]): Active
Activity (MCF7 [4]): Active
Activity (MCF7 [5]): Active
Activity (MCF7 [6]): Dose-dependent effect
Activity (MCF7 [7]): 18.25%
viability at 2 µM (MCF7 [8]): 78.2%
Activity (MCF7 [9]): 0.8%
Activity (MCF7 [10]): 3.1%
Activity (MCF7 [11]): 30.05%
Activity (MCF7 [12]): 0.75%
